Consider 11 molecules from ChEMBL document CHEMBL3865799, “Synthesis of a series of novel dihydroartemisinin monomers and dimers containing chalcone as a linker and their anticancer activity” (Eur J Med Chem, 2016).

The nature of data set [1]: Cytotoxicity against human HL60 cells assessed as cell growth inhibition at 50 uM after 48 hrs by MTT assay. The class given is functional. To be noted: HL-60, 48 h, read-out: GI. The gist of the method:
(§1)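 HL-60 suspension cells, 1.5 × 10^4 per well, grown at 37 °C in 5% CO2 with 10% FCS. Treated 48 h with compound in DMSO (vehicle <0.2% v/v). MTT added 3 h before the end. Formazan dissolved in DMSO and read at 570 nm (reference 620 nm). % growth inhibition computed against untreated cells; IC50 taken from the concentration series.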

Data set [2] is described as follows: Cytotoxicity against human HL60 cells assessed as cell growth inhibition at 30 uM after 48 hrs by MTT assay. The class given is functional. As to conditions: HL-60, 48 h, read-out: GI. The method, boiled down:
as §1

Data set [3] in a line: Cytotoxicity against human MIAPaCa2 cells assessed as cell growth inhibition at 30 uM after 48 hrs by MTT assay. The class given is functional. To be noted: MIA PaCa-2, 48 h, read-out: GI. The method, boiled down:
(§2)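 Adherent lines at 70–75% confluence, grown at 37 °C in 5% CO2 with 10% FCS. Exposed 48 h to compound in DMSO (vehicle <0.2% v/v). MTT dye added 3 h before termination; formazan dissolved in DMSO, OD 570 nm with 620 nm reference. Growth inhibition expressed as % of untreated; IC50 taken from the dose series.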
(Tetrazolium assays rely on reduction of a dye to a coloured formazan, in cell work by metabolically active cells.)

Data set [4] can be described thus: Cytotoxicity against human MIAPaCa2 cells assessed as cell growth inhibition at 50 uM after 48 hrs by MTT assay. Type of data set: functional. As to conditions: MIA PaCa-2, 48 h, read-out: GI. The method, boiled down: as §2
Data set [5] is described as follows: Cytotoxicity against human PC3 cells assessed as cell growth inhibition at 30 uM after 48 hrs by MTT assay. Type of data set: functional. As to conditions: PC-3, 48 h, read-out: GI. The gist of the method:
as §2

A short description of data set [6]: Cytotoxicity against human PC3 cells assessed as cell growth inhibition at 50 uM after 48 hrs by MTT assay. Type of data set: functional. As to conditions: PC-3, 48 h, read-out: GI. The gist of the method:
as §2

The nature of data set [7]: Cytotoxicity against human HepG2 cells assessed as cell growth inhibition at 30 uM after 48 hrs by MTT assay. Type of data set: functional. To be noted: HepG2, 48 h, read-out: GI. The method, boiled down:
as §2

Data set [8] in a line: Cytotoxicity against human HepG2 cells assessed as cell growth inhibition at 50 uM after 48 hrs by MTT assay. Type of data set: functional. To be noted: HepG2, 48 h, read-out: GI. The gist of the method:
as §2

The nature of data set [9]: Cytotoxicity against human LS180 cells assessed as cell growth inhibition at 30 uM after 48 hrs by MTT assay. The class given is functional. To be noted: LS180, 48 h, read-out: GI. The method, boiled down: as §2
A short description of data set [10]: Cytotoxicity against human LS180 cells assessed as cell growth inhibition at 50 uM after 48 hrs by MTT assay. The class given is functional. As to conditions: LS180, 48 h, read-out: GI. The method, boiled down:
as §2

A short description of data set [11]: Lipophilicity, log P of the compound. The class given is physicochemical. As to conditions: octanol/water.
A short description of data set [12]: Aqueous solubility of the compound at pH 7. Type of data set: physicochemical.

On to `COc1ccc(/C=C/C(=O)c2ccc(OCCO[C@H]3O[C@@H]4O[C@@]5(C)CC[C@H]6[C@H](C)CC[C@@H]([C@H]3C)[C@@]46OO5)cc2)c(OC)c1OC`, for which the inhibition of growth at 50 µM in data set [1] was determined as 82.9%; in data set [4], 43.1%; in [6], 54.2%; in data set [8], 30.1%; in data set [10], 58.5%. For the same molecule, the inhibition of growth at 30 µM came out at 78.7% in data set [2]; 36.2% in data set [3]; 53.3% in data set [5]; 28.1% in [7]; 50.8% in [9]. The molecule further had a logP in data set [11] of 5.34 to 7.45. Further, the solubility in [12] is less than 10 µg/mL.
On to `C[C@H]1[C@@H](OCCOc2ccc(/C=C/C(=O)c3ccccc3Cl)cc2)O[C@@H]2O[C@@]3(C)CC[C@H]4[C@H](C)CC[C@@H]1[C@@]24OO3`, for which the inhibition of growth at 50 µM in data set [1] is 92.9%; in [4] it was 61.1%; in data set [6], 56.1%; in data set [8], 25.2%; in data set [10], 57.5%. Also, the inhibition of growth at 30 µM turned out to be 91.8% in [2]; 55.1% in [3]; 52.4% in [5]; 23.8% in data set [7]; 56.7% in data set [9]. In data set [11], the log partition coefficient (logP) was 5.34 to 7.45. The molecule also displayed a solubility in [12] of less than 10 µg/mL.
With `COc1ccc(C(=O)/C=C/c2ccc(OCCO[C@H]3O[C@@H]4O[C@@]5(C)CC[C@H]6[C@H](C)CC[C@@H]([C@H]3C)[C@@]46OO5)cc2)cc1Cl`, the inhibition of growth at 50 µM worked out at 93.8% in data set [1]; 52.2% in [4]; 42.7% in [6]; 32.3% in [8]; 45.4% in data set [10]. In addition, the inhibition of growth at 30 µM came to 93.4% in data set [2]; 51.1% in data set [3]; 40.3% in data set [5]; 26.7% in data set [7]; 41.6% in [9]. Also, in data set [11], the logP is 5.34 to 7.45. The molecule also had a solubility in [12] of less than 10 µg/mL.
For the molecule `C[C@H]1[C@@H](OCCOc2cccc(C(=O)/C=C/c3cn(CCO[C@H]4O[C@@H]5O[C@@]6(C)CC[C@H]7[C@H](C)CC[C@@H]([C@H]4C)[C@@]57OO6)c4ccccc34)c2)O[C@@H]2O[C@@]3(C)CC[C@H]4[C@H](C)CC[C@@H]1[C@@]24OO3`, the inhibition of growth at 50 µM in data set [1] was 83.2%; in [4] it was 49.4%; in data set [6], 48.7%; in data set [8] it was 28.7%; in [10], 37.8%. The inhibition of growth at 30 µM in [2] was 81.5%; in data set [3], 47.1%; in data set [5] it was 46.3%; in data set [7], 25.4%; in [9], 36.2%. The logP in data set [11] was 5.34 to 7.45. Also, the solubility in data set [12] was less than 10 µg/mL.
Take `C[C@H]1[C@@H](OCCOc2ccc(/C=C/C(=O)c3ccc(Cl)s3)cc2)O[C@@H]2O[C@@]3(C)CC[C@H]4[C@H](C)CC[C@@H]1[C@@]24OO3`: the inhibition of growth at 50 µM is 92.1% in data set [1]; 59.7% in data set [4]; 39.9% in data set [6]; 25.2% in [8]; 41.6% in data set [10]. The inhibition of growth at 30 µM in data set [2] is 91.9%; in [3], 53.2%; in data set [5], 37.4%; in data set [7], 21.1%; in data set [9], 39.5%. Also, the logP in data set [11] lay within 5.34 to 7.45. For the same molecule, the solubility in data set [12] was less than 10 µg/mL.
On to `COc1ccc(C(=O)/C=C/c2ccc(OCCO[C@H]3O[C@@H]4O[C@@]5(C)CC[C@H]6[C@H](C)CC[C@@H]([C@H]3C)[C@@]46OO5)cc2)c(OC)c1`, for which the inhibition of growth at 50 µM in data set [1] is 89.5%; in data set [4], 46.8%; in data set [6] it was 49.8%; in data set [8] it was 28.9%; in data set [10] it was 74.1%. Besides, the inhibition of growth at 30 µM in data set [2] turned out to be 89.3%; in data set [3], 44.1%; in [5], 47.4%; in data set [7] it was 27.3%; in data set [9], 63.3%. Also, in data set [11], the logP lay in the range of 5.34 to 7.45. In [12], the solubility was less than 10 µg/mL.
Consider `Cc1cc(C(=O)/C=C/c2ccc(OCCO[C@H]3O[C@@H]4O[C@@]5(C)CC[C@H]6[C@H](C)CC[C@@H]([C@H]3C)[C@@]46OO5)cc2)ccc1OCCO[C@H]1O[C@@H]2O[C@@]3(C)CC[C@H]4[C@H](C)CC[C@@H]([C@H]1C)[C@@]24OO3`, for which the inhibition of growth at 50 µM in [1] stood at 70.4%; in data set [4], 49.2%; in data set [6], 23.5%; in data set [8], 20.7%; in data set [10] it was 23.5%. The inhibition of growth at 30 µM was 68.9% in [2]; 44.3% in data set [3]; 6.4% in data set [5]; 13.6% in data set [7]; 7.1% in [9]. The molecule further had a logP in data set [11] of 5.34 to 7.45. This molecule yielded a solubility in [12] of less than 10 µg/mL.
In the case of `C[C@@H]1CC[C@H]2[C@@H](C)C(=O)O[C@@H]3O[C@@]4(C)CC[C@@H]1[C@]32OO4` [ARTEMISININ], the inhibition of growth at 50 µM in data set [1] was 19.8%; in data set [4], 18%; in [6], 17.6%; in data set [8], 14.4%; in [10] it was 18.5%. For the same molecule, the inhibition of growth at 30 µM in data set [2] worked out at 14.4%; in data set [3], 13%; in data set [5], 16%; in data set [7], 10.5%; in data set [9], 13.4%.
For `COc1ccc(/C=C/C(=O)c2ccc(OCCO[C@H]3O[C@@H]4O[C@@]5(C)CC[C@H]6[C@H](C)CC[C@@H]([C@H]3C)[C@@]46OO5)cc2)c(OC)c1`, the inhibition of growth at 50 µM in data set [1] was determined as 85.7%; in data set [4] it was 41.7%; in data set [6], 46.9%; in data set [8], 25.1%; in data set [10], 29.6%. Moreover, the inhibition of growth at 30 µM in data set [2] worked out at 83.5%; in [3] it was 24.8%; in [5], 38.2%; in [7], 18.2%; in data set [9] it was 27.5%. Besides, the logP in data set [11] lay in the range of 5.34 to 7.45. In addition, the solubility in data set [12] is less than 10 µg/mL.
Turning to `C[C@H]1[C@@H](OCCOc2ccc(/C=C/C(=O)c3cc4ccccc4o3)cc2)O[C@@H]2O[C@@]3(C)CC[C@H]4[C@H](C)CC[C@@H]1[C@@]24OO3`, the inhibition of growth at 50 µM was 88.7% in data set [1]; 62.3% in [4]; 48.5% in [6]; 32% in data set [8]; 43.6% in data set [10]. Further, the inhibition of growth at 30 µM in data set [2] was 84.6%; in data set [3], 52.4%; in data set [5] it was 42.5%; in data set [7], 29.9%; in data set [9] it was 37.6%. In data set [11], this molecule registered a logP of 5.34 to 7.45. Further, the solubility in data set [12] is less than 10 µg/mL.
Take `C[C@H]1[C@@H](OCCOc2ccc(/C=C/C(=O)c3ccc(OCCO[C@H]4O[C@@H]5O[C@@]6(C)CC[C@H]7[C@H](C)CC[C@@H]([C@H]4C)[C@@]57OO6)cc3)cc2)O[C@@H]2O[C@@]3(C)CC[C@H]4[C@H](C)CC[C@@H]1[C@@]24OO3`: the inhibition of growth at 50 µM in data set [1] was 87.9%; in data set [4], 49.1%; in data set [6], 47.6%; in [8] it was 47.8%; in [10], 49.5%. The inhibition of growth at 30 µM is 85.6% in [2]; 45.1% in [3]; 44.2% in [5]; 40.9% in data set [7]; 45.8% in data set [9]. In data set [11], this molecule had a logP of 5.34 to 7.45. Moreover, the solubility in data set [12] is less than 10 µg/mL.

A word on the logP: it is the decadic logarithm of the partition coefficient of the neutral form, usually between octanol and water. A lower logP goes with a more hydrophilic compound. What is called solubility is the dissolved amount per volume that the medium holds. Low values mean little dissolved substance, high ones much dissolved substance.
